GSK3B inh: human GSK3beta kinase inhibitors, primary screen, biochemical, cell-free homogeneous, HTS; Glycogen synthase kinase-3 beta (Homo sapiens), P49841; GST-GSK3beta kinase, ADP-Glo luminescence, 60 min; active compounds read low; activity score (negative = inhibition), % at 10 µM; 300,000 compounds, 0.038% hits;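 active means more than half of replicate wells score below -50%, meaning over 50% inhibition versus plate controls; inconclusive means some replicates but at most half score below -50%; inactive means no replicate scores below -50%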
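test system = GST-tagged human GSK3beta kinase, cell-free | reagent = 25 µM ATP with peptide substrate | dosing = one dose of 10 µM per compound | schedule = 60 min reaction, RT | detection = luminescent ADP-Glo measurement of ADP formed | control set = DMSO neutral wells and GW8510 at 20 µM as positive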
A1 inh: caspase 3/7 activation in MEF A1-2A-BIM cells, primary screen, A1 inhibitor project, cell-based, luminescence, HTS | Caspase-Glo 3/7 luminescence, 3 h; percent of clofoctol response, vehicle zero | caspase activation, % (concentration not given with the values) | 330,000 compounds, 0.066% hits;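 active means over half of replicate activation scores above 10%, or exactly half above 10 with the replicate mean above 10; inconclusive means replicate mean below 10 yet half the replicates above 10; inactive means over half of replicates below 10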
procasp7 counter: procaspase-7 activators, primary screen, counter-screen for procaspase-3 activator project, biochemical, absorbance, HTS, human; Caspase-7 (Homo sapiens), P55210; recombinant procaspase-7, Ac-DEVD-pNA absorbance 405 nm; D23A/D198A/D206A triple mutant, cannot self-cleave; scale: DMSO 0, 5 µM enzyme 100; activation, % at 8.5 µM; 330,000 compounds, 0.093% hits;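 active means percent activation above the screen-wide mean plus 3 SD, cut at about 25% in these data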
Target sequence (P55210 whole entry D23A/D198A/D206A): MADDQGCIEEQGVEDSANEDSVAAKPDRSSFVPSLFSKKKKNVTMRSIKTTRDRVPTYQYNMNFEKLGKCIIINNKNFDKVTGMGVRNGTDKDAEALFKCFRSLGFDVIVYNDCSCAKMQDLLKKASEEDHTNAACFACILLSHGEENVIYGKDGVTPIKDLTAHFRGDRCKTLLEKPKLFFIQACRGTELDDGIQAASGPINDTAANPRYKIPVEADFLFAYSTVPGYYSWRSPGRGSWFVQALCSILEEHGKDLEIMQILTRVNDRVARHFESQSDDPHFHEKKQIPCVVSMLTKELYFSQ
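Replicates: singlicate. Assay system: Procaspase-7 triple mutant (PC-7 D3A). Signal: 405 nm absorbance of p-nitroaniline. Times: 1 h preincubation, 2 h reaction. Buffer or medium: Zinc-free HEPES pH 7.4 with 300 mM NaCl, 0.01% Triton X-100. Also added: DEVD-pNA substrate. Benchmarks: DMSO wells as 0%, DMSO with 5 µM added PC-7 as 100%.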
STK33 kinase inh: inhibitors of purified STK33 kinase, primary screen, biochemical, ADP-Glo luminescence, homogeneous, cell-free; Serine/threonine-protein kinase 33 (Homo sapiens), Q9BYT3; MBP phosphorylation; inhibition, % at 10 µM; 320,000 compounds, 0.073% hits; AID 2661, 2010;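 active means inhibition at or above 25%, using the most active replicate where run in duplicate; inactive means inhibition below 25%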
GSK3 alpha inh: blockers of GSK3A enzyme activity – biochemical, luminescence, cell-free homogeneous, HTS, primary screen. inhibition, % at 10 µM. Glycogen synthase kinase-3 alpha (Homo sapiens), P49840. AID 2650, 2010. 320,000 compounds, 0.1% hits. GSK-3 alpha kinase, ADP-Glo luminescence, 60 min;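 active means more than half of replicates show inhibition above 20%; inconclusive means some but at most half of replicates above 20% inhibition; inactive means no replicate shows inhibition above 20%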;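 further: GST-tagged GSK-3 alpha with peptide substrate and 25 µM ATP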
procasp3 activ: activators of human procaspase-3 D3A mutant, primary screen, biochemical, absorbance, PC-3 D3A mutant, single concentration. Caspase-3 (Homo sapiens), P42574. recombinant procaspase-3 D3A, Ac-DEVD-pNA absorbance 405 nm. activation, % at 8.5 µM. 330,000 compounds, 0.11% hits. AID 463141, 2010;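 active means activation above the mean of all tested compounds plus 3 SD, cut at about 21% in these data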
Target sequence (P42574 whole entry D9A/D28A/D175A): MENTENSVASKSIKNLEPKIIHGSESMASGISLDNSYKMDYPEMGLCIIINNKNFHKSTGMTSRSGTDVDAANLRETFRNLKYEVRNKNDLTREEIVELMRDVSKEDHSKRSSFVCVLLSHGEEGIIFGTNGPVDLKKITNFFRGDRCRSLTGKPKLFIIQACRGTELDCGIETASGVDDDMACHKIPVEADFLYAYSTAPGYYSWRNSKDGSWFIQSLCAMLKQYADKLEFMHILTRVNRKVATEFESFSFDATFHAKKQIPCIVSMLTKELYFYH
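Compound: 8.5 µM single point, 0.8% DMSO / Material: Autoprocessing-dead procaspase-3 D3A mutant enzyme / Timing: 1 h preincubation plus 2 h reaction at 25 °C / Medium: Zinc-free HEPES/NaCl buffer with 0.01% Triton X-100 at pH 7.4 / Technique: 405 nm absorbance of p-nitroaniline, reads at 0 and 120 min / Repeats: one well per compound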
proCasp7 act trip: procaspase-7 activators, counter-screen for procaspase-3 activator project, biochemical, absorbance, triplicate, human; shares compounds with procasp3 activ; recombinant procaspase-7, Ac-DEVD-pNA absorbance; asp23/198/206-to-Ala mutant, cannot self-cleave; activation, % at 8.5 µM; 210 tested, under 10 active; AID 488941, 2010;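 active means mean activation above a set limit taken from an earlier procaspase-7 screen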
procasp3 conf: activators of human procaspase-3 D3A mutant, confirmation, biochemical, absorbance, PC-3 D3A mutant, triplicate | shares compounds with procasp3 activ | recombinant PC-3 D3A, Ac-DEVD-pNA absorbance 405 nm; 100% is higher-enzyme control | activation, % at 8.5 µM | 210 compounds, 10% hits | AID 488954, 2010;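 active means mean activation above a set limit carried over from the earlier primary screen, cut at about 22% in these data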
Of the large screens only hits and unclear results are named; the others gave an inactive call (follow-up assays come after a bar, where shown). This is a sample that favours compounds with a hit; in the whole collection about 0.38% have one here.

Cn1c(SCc2ccccc2F)nc2ccccc2c1=O	procasp3 activ 22 | proCasp7 act trip inactive | procasp3 conf inactive
Cc1c(O)ccc2c(CN3CCN(C/C=C/c4ccccc4)CC3)cc(=O)oc12	procasp3 activ 24 | proCasp7 act trip inactive | procasp3 conf inactive
Cc1ccc(C2Nc3ccc4ccccc4c3C3=C2C(=O)CC(C)(C)C3)o1 (centres undefined)	procasp3 activ 46 | proCasp7 act trip inactive | procasp3 conf inactive
CCOCCCNC(=O)c1ccc(N(C)S(=O)(=O)c2ccc(OC)cc2)cc1	procasp3 activ 22.2 | proCasp7 act trip inactive | procasp3 conf inactive
COC(=O)CCS(=O)(=O)c1nc(-c2ccccc2)cc(C(F)(F)F)n1	none
CCn1nc(C)cc1C(=O)NC1CCCc2c1cnn2-c1ccc(C)c(C)c1 (centres undefined)	none
O=c1c2ccccc2c(-c2ccccc2)nn1-c1cc(Cl)cc(Cl)c1	procasp3 activ 22.1 | proCasp7 act trip inactive | procasp3 conf inactive
CCCC(=O)N(Cc1cc(=O)[nH]c2ccccc12)c1ccccc1	procasp3 activ 74 | proCasp7 act trip inactive | procasp3 conf inactive
COc1ccc(-c2ccc(C#N)c(SCC(=O)OCc3ccccc3)n2)cc1OC	procasp3 activ 34 | proCasp7 act trip inactive | procasp3 conf inactive
COc1cccc(NC(=O)COC(=O)/C=C/c2ccc(Cl)cc2Cl)c1	none
O=C(O)c1ccc(N=Cc2c(O)ccc3ccccc23)cc1	none
Nc1nc(Nc2cccc(Cl)c2)nc(NCc2ccco2)c1[N+](=O)[O-]	none
O=C(/C=C1\NC2(CCCC2)Cc2ccccc21)C(=O)N/N=C/c1ccccc1O	procasp3 activ 24 | proCasp7 act trip inactive | procasp3 conf 32
COCCNc1ncnc2c1cnn2Cc1ccccc1Cl	procasp3 activ 23 | proCasp7 act trip inactive | procasp3 conf inactive
O=C(NC(=S)NCc1cccnc1)c1cccc2ccccc12	none
CCOc1ccc(-c2c(C(=O)N/N=C/c3ccc(C)s3)nnn2-c2nonc2N)cc1	procasp3 activ 25.7 | proCasp7 act trip inactive | procasp3 conf inactive
COCCn1c(=NC(=O)c2cc(-c3cccs3)nc3ccccc23)sc2cc(S(N)(=O)=O)ccc21	procasp3 activ 44 | proCasp7 act trip inactive | procasp3 conf inactive
COc1ccccc1NS(=O)(=O)c1ccc(C(=O)Nc2ncccc2O)cc1	none (no result: GSK3B inh)
N=c1c(S(=O)(=O)c2ccccc2)cc2c(=O)n3ccccc3nc2n1C1CCCC1	procasp3 activ 30 | proCasp7 act trip inactive | procasp3 conf inactive
O=C(CN1C(=O)NC2(CCCCC2)C1=O)Nc1ccc2c(c1)OCCCO2	none (no result: GSK3B inh)
COc1ccc(Cl)cc1NC(=O)C1CCN(C(=O)Nc2ccccc2)CC1	none (no result: GSK3B inh)
CC(C)N(C(=O)[C@H]1C[C@H](CC(=O)NCCN2CCOCC2)C(=O)N2CCc3c([nH]c4ccc(Cl)cc34)[C@]12C)C(C)C	none (no result: GSK3B inh, A1 inh, STK33 kinase inh, GSK3 alpha inh)
O=C(Nc1ccc(-c2nc3cc(NC(=O)c4cccs4)ccc3o2)cc1)c1cccs1	A1 inh 17
CCn1c(O)c(/C=C2\C=NN=C2c2ccccc2)sc1=S	none
COc1ccc(NC(=O)CSc2cn[nH]n2)cc1OC	none
Cc1cc2n(n1)C(c1ccc(N(C)C)cc1)Nc1ccccc1-2 (centres undefined)	procasp7 counter 47
COc1ccc(-c2cc3ccc(O)cc3oc2=O)cc1	procasp3 activ 22 | proCasp7 act trip inactive | procasp3 conf inactive
COCCNC(=O)/C(C#N)=C/c1ccc(OCC(=O)NC2CCCCC2)cc1	none
C=CCn1c(=NC(=O)c2cc(-c3cccs3)nc3ccccc23)sc2cc(S(N)(=O)=O)ccc21	procasp3 activ 78 | proCasp7 act trip inactive | procasp3 conf inactive
COc1ccc2c3c(cccc13)C(=O)CC2	none (no result: procasp7 counter, procasp3 activ)
C=CCNC(=O)NC(=O)COC(=O)c1nc2nccc(C)n2n1	none
CCCCCCc1cc2cc(C(=O)OCC)c(=O)oc2cc1O	procasp3 activ 36 | proCasp7 act trip inactive | procasp3 conf inactive
CCc1ccc(OCC(=O)OCC(=O)c2ccc3c(c2)NC(=O)CO3)cc1	none
CCOC(=O)CNC(=O)c1c(C)nn(C)c1Cl	none
O=c1c(O)c(-c2ccc(O)cc2)oc2cc(O)cc(O)c12	none
NC(=O)c1ccc(OCC(F)(F)F)nc1	none
Cc1cc2oc(=O)cc(CN3CCN(C/C=C/c4ccccc4)CC3)c2cc1O	none
CC(=O)c1ccc(-c2cccs2)s1	procasp3 activ 29.3 (no result: STK33 kinase inh) | proCasp7 act trip inactive | procasp3 conf inactive
CC(=O)c1c(C)[nH]c(C(=O)OCC(=O)N2c3ccccc3NC(=O)C2(C)C)c1C	procasp3 activ 29.9 | proCasp7 act trip inactive | procasp3 conf inactive
Cc1oc(=O)cc(OCc2ccccc2)c1C	none (no result: GSK3B inh, A1 inh, STK33 kinase inh, GSK3 alpha inh)
O=c1cc(CN2CCN(S(=O)(=O)c3ccc4c(c3)OCCO4)CC2)c2ccc(O)cc2o1	procasp3 activ 22 | proCasp7 act trip inactive | procasp3 conf inactive
O=C(Nc1ccc2oc(-c3ccncc3)nc2c1)c1cccs1	none
Cc1ccc(S(=O)(=O)Nc2ccc(-c3nc4ccc(C)cc4s3)cc2)cc1	procasp3 activ 22.5 | proCasp7 act trip inactive | procasp3 conf inactive
CCN1C(=O)N(C(C)=O)C2C1N(C(C)=O)C(=O)N2C(C)=O (centres undefined)	none
CC[N+](C)(C)CCN(Cc1ccc(Cl)cc1)c1ccccn1	none

Screens from PubChem.
